pEC50, pIC50: −log10 of the molar value. Active and inactive are the calls of the source. The rule behind the calls is not given here.
Assays:
[1] = Inhibition of HMVE cell proliferation at 0.5 uM relative to control; type: functional; conditions: Homo sapiens
[2] = Antiproliferative activity against HMVE cells; type: functional, cell-based; conditions: Homo sapiens
[3] = tested on: KG-1; test: Inhibition of cell proliferation in retinoid-resistant KG1 cells at 1 uM after 48 hrs relative to control; type: functional; conditions: Homo sapiens, KG-1, 48 h
Summary of the method: (§1)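 KG-1 cells grown in RPMI-1640 with 5% heat-inactivated FBS and gentamycin, seeded in 3 mL medium plus 5% FBS, incubated overnight. Compound then added in Me2SO (0.1% final), cells incubated for the stated time, harvested and counted by hemocytometer.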

[4] = Growth inhibition of retinoid-resistant H292 cells at 1 uM relative to control; type: functional; conditions: Homo sapiens, NCI-H292
Summary of the method: (§2)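 Cells seeded at 2 × 10^3 per well for H292 and DU-145 (RPMI-1640, 10% FBS) or 4 × 10^3 for MDA-MB-231 (DMEM, 10% FBS), 37 °C, 6% CO2. After 24 h attachment, treated 72 h with compound in Me2SO (0.1% final); media and compound renewed at 48 h. Viable cells by MTS reduction; triplicates per concentration.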

[5] = tested on: DU-145; test: Growth inhibition of retinoid-resistant DU145 cells at 1 uM relative to control; type: functional; conditions: Homo sapiens; summary of the method: as §2
[6] = tested on: KG-1; test: Induction of apoptosis in retinoid-resistant KG1 cells at 1 uM after 48 hrs; type: functional, Homo sapiens
Summary of the method: (§3)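 Apoptotic cells scored by acridine orange staining. KG-1, HL-60R or MDA-MB-231 cells seeded in medium with 5% FBS, incubated overnight, then exposed to compound in Me2SO (0.1% final) for the stated time.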

[7] = target: T1, Tyrosine-protein phosphatase non-receptor type 11 (Homo sapiens, UniProt Q06124); test: Inhibition of SHP2 PTP by fluorescence spectroscopy
T1 sequence (Q06124 whole entry): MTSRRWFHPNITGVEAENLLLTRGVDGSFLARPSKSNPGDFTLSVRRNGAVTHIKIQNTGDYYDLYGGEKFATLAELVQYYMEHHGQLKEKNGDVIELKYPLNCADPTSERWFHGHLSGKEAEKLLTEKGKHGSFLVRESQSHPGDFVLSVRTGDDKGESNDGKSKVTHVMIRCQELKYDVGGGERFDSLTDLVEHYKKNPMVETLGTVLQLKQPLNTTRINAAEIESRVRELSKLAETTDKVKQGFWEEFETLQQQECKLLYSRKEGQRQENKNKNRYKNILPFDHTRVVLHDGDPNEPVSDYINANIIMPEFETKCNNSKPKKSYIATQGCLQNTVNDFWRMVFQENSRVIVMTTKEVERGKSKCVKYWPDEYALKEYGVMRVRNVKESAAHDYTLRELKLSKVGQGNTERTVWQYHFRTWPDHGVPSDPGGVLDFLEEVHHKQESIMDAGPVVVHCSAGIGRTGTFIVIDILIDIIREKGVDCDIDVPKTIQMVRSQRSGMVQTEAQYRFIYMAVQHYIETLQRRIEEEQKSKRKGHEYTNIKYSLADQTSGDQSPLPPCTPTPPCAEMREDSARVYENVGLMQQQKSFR

[8] = tested on: MDA-MB-231; test: Growth inhibition of retinoid-resistant MDA-MB-231 cells after 72 hrs; type: functional, cell-based; conditions: Homo sapiens, MDA-MB-231, 72 h; summary of the method: as §2
[9] = target: Receptor-type tyrosine-protein phosphatase C, CD45 (Homo sapiens) (UniProt P08575); test: Inhibition of CD45 PTP at 10 uM relative to control by fluorescence spectrometry
[10] = tested on: KG-1; test: Inhibition of cell proliferation in retinoid-resistant KG1 cells after 48 hrs; type: functional, cell-based; conditions: Homo sapiens, KG-1, 48 h; summary of the method: as §1
[11] = tested on: MDA-MB-231; test: Growth inhibition of retinoid-resistant MDA-MB-231 cells at 1 uM relative to control; type: functional; conditions: Homo sapiens; summary of the method: as §2
[12] = tested on: DU-145; test: Growth inhibition of retinoid-resistant DU145 cells after 72 hrs; type: functional, cell-based; conditions: Homo sapiens, DU-145, 72 h; summary of the method: as §2
[13] = tested on: KG-1; test: Growth inhibition of retinoid-resistant KG1 cells at 5 uM after 48 hrs; type: functional; conditions: Homo sapiens, KG-1, 48 h; summary of the method: as §1
[14] = tested on: KG-1; test: Induction of apoptosis in retinoid-resistant KG1 cells at 5 uM after 48 hrs; type: functional, Homo sapiens; summary of the method: as §3
[15] = Growth inhibition of retinoid-resistant H292 cells after 72 hrs; type: functional, cell-based; conditions: Homo sapiens, NCI-H292, 72 h; summary of the method: as §2
[16] = tested on: KG-1; test: Inhibition of cell proliferation of KG1 cells; type: functional, cell-based; conditions: Homo sapiens; summary of the method: as §1
[17] = target: T2, Nuclear receptor subfamily 0 group B member 2 (Homo sapiens) (UniProt Q15466); test: Displacement of [5,5'-3H2]AHPN from recombinant human GST-SHP partner nuclear orphan receptor at 50 uM
T2 sequence (whole entry): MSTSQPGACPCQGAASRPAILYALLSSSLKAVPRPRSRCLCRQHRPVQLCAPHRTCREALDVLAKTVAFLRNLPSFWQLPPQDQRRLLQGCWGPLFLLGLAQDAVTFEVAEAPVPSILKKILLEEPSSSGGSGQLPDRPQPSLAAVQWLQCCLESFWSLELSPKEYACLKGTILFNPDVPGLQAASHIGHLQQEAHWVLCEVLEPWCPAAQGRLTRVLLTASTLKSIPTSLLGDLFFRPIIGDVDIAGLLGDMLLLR
Summary of the method: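 GST–human SHP fusion (150–500 ng) on glutathione-Sepharose beads preincubated on ice 45 min with unlabeled compound (50 µM final) in 0.4 mL binding buffer. [5,5′-3H2]AHPN (5 nM final) then added for 2 h at 4 °C. Beads washed, counted by scintillation directly or after elution with 50 mM NaHCO3/1% SDS.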

[18] = tested on: Mus musculus; test: Inhibition of TPA-induced ornithine decarboxylase in mouse dorsal epidermis applied topically after 1 hr; type: functional
[19] = tested on: F9; test: Induction of terminal differentiation in mouse F9 cells assessed by measuring secreted plasminogen activator activity after 3 days; type: functional, cell-based; conditions: F9, 72 h, read-out: IC50 (the source's name)
[20] = tested on: Trachea; test: Reversal of keratinization in vitamin A-deficient hamster trachea after 10 days by TOC assay; type: functional, tissue-based; conditions: Cricetinae, 240 h
[21] = tested on: MDA-MB-231; test: Induction of apoptosis in retinoid-resistant MDA-MB-231 cells at 1 uM after 96 hrs; type: functional, Homo sapiens; summary of the method: as §3
[22] = (§4) Induction of apoptosis in tran-RA-resistant HL60R cells at 1 uM after 24 hrs; type: functional, Homo sapiens
[23] = tested on: HL60R; test: as §4; type: functional; conditions: Homo sapiens

Sequence of Receptor-type tyrosine-protein phosphatase C, CD45 (Homo sapiens) (P08575 whole entry, looked up): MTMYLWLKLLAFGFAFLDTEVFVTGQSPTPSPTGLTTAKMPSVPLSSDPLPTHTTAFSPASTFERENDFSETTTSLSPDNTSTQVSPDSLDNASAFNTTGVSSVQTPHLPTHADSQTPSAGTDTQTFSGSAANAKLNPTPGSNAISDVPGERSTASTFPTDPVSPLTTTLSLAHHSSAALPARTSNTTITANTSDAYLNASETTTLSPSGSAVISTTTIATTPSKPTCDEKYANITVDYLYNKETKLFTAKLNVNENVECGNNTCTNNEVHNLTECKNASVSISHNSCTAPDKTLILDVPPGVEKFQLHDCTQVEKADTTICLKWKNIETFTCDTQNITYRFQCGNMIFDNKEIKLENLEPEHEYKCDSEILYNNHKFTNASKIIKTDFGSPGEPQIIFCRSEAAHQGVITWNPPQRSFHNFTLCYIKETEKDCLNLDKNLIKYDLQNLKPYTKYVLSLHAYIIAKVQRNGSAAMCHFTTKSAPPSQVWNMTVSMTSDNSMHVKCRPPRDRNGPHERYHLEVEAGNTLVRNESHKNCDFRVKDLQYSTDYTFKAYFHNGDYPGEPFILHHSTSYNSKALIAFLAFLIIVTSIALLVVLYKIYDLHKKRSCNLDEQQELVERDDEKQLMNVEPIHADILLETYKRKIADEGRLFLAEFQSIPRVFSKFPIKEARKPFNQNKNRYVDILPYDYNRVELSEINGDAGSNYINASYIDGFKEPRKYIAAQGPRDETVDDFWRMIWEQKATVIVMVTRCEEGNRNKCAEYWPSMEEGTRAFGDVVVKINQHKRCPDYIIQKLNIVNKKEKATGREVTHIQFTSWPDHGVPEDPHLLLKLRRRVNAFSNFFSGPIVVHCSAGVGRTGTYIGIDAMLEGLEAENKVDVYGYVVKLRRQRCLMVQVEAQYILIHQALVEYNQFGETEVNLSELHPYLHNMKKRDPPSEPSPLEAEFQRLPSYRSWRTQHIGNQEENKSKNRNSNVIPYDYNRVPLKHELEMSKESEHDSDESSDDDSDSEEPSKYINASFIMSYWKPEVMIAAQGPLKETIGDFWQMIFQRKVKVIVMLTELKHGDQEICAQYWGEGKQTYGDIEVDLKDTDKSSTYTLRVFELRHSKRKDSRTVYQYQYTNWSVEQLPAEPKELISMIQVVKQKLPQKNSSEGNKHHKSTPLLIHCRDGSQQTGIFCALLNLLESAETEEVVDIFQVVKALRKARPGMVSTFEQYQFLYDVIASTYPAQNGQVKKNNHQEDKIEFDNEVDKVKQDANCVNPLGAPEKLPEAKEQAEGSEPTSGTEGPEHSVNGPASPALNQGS

SMILES | inhibition at 0.5 µM [1] [%] | pIC50 [2] | inhibition at 1 µM [3] [%] | inhibition at 1 µM [4] [%] | inhibition at 1 µM [5] [%] | Activity [6] [%] | pIC50 [8] | pIC50 [10] | inhibition at 1 µM [11] [%] | pIC50 [12] | inhibition at 5 µM [13] [%] | Activity [14] [%] | pIC50 [15] | also measured
O=C(O)c1ccc2c(Cl)c(-c3ccc(O)c(C45CC6CC(CC(C6)C4)C5)c3)ccc2c1 | 45 | 6.30 | – | – | – | – | – | – | – | – | – | – | – | –
Oc1ccc(-c2ccc(-c3nnn[nH]3)cc2Cl)cc1C12CC3CC(CC(C3)C1)C2 | – | – | 13 | 3 | 0 | 2 | 4.15 | < 5.30 | 0 | 4.28 | 21 | 2 | 4.85 | pIC50 [7]: 5.89; inhibition [9]: 46%
CC1(C)CCC(C)(C)c2cc(/C(=N\O)c3ccc4cc(C(=O)O)ccc4c3)ccc21 | 30 | – | – | – | – | – | – | – | – | – | – | – | – | –
OB(O)/C=C/c1ccc(-c2ccc(O)c(C34CC5CC(CC(C5)C3)C4)c2)c(Cl)c1 | – | – | 0 | 0 | 2 | 4 | 4.72 | < 5.30 | 3 | 5.15 | 0 | 4 | 5.14 | pIC50 [16]: < 5.30; Activity [17]: 0%
O=C1NC(=O)/C(=C/C=C/c2ccc(-c3ccc(O)c(C45CC6CC(CC(C6)C4)C5)c3)c(Cl)c2)S1 | – | – | 0 | 2 | 0 | 2 | 4.62 | – | 0 | 4.82 | 2 | 2 | 4.64 | Activity [17]: 69%
CC(=O)NCCCOc1cc(/C=C/C(=O)O)ccc1-c1ccc(O)c(C23CC4CC(CC(C4)C2)C3)c1 | – | – | – | – | – | – | – | – | – | – | – | – | – | Activity [17]: 72%
N#CC(C#N)=Cc1ccc(-c2ccc(O)c(C34CC5CC(CC(C5)C3)C4)c2)c(Cl)c1 | – | – | 0 | 0 | 4 | 0 | < 5.00 | < 5.30 | 0 | < 5.00 | 0 | 3 | < 5.00 | pIC50 [16]: < 5.30
Cc1c(-c2ccc3c(c2)C(C)(C)CCC3(C)C)ccc2cc(C(=O)O)ccc12 | – | – | – | – | – | – | – | – | – | – | – | – | – | ID50 [18]: 66 nmol; pEC50 [19]: 8.52; pIC50 [20]: 10.10
Oc1ccc2cc(-c3ccc(O)c(C45CC6CC(CC(C6)C4)C5)c3)ccc2c1 | 15 | < 6.30 | – | – | – | – | – | – | – | – | – | – | – | –
CC1(C)CCC(C)(C)c2cc(-c3ccc(/C=C/C(=O)O)cc3)ccc21 | – | – | – | – | – | – | – | – | – | – | – | – | – | ID50 [18]: 7.5 nmol; pEC50 [19]: 9.52; pIC50 [20]: 9.49
O=C(O)/C=C/c1ccc(-c2ccc(O)c(C34CC5CC(CC(C5)C3)C4)c2)cc1 [ADAROTENE] | 90 | 7.00 | – | – | – | – | – | – | – | – | – | – | – | inhibition [9]: 84%
O=CC(=O)/C=C/c1ccc(-c2ccc(O)c(C34CC5CC(CC(C5)C3)C4)c2)c(Cl)c1 | – | – | 11 | 7 | 0 | 5 | 4.85 | 5.00 | 0 | 5.11 | 38 | 6 | 5.15 | –
CC1(C)CCC(C)(C)c2cc(-c3ccc4cc(C(=O)O)ccc4c3)ccc21 | – | – | – | – | – | – | – | – | – | – | – | – | – | ID50 [18]: 2 nmol; pEC50 [19]: 9.00; pIC50 [20]: 11.15
Cc1c(-c2ccc(O)c(C34CC5CC(CC(C5)C3)C4)c2)ccc2cc(C(=O)O)ccc12 | – | – | – | – | – | – | – | – | – | – | – | 73 | – | Activity at 1 µM ([6]; Homo sapiens, KG-1, 48 h): 51%
CCOP(=O)(O)/C=C/c1ccc(-c2ccc(O)c(C34CC5CC(CC(C5)C3)C4)c2)c(Cl)c1 | – | – | 0 | 2 | 3 | 0 | < 5.30 | < 5.30 | 3 | < 5.30 | 0 | 0 | < 5.30 | –
O=C(O)c1ccc2cc(-c3ccc(O)c(C45CC6CC(CC(C6)C4)C5)c3)ccc2c1 [O-DEMETHYLATED ADAPALENE] | – | 6.52 | – | – | – | – | – | – | – | – | – | – | – | Activity [21]: 46%; ID50 [18]: 66 nmol; Activity [22]: 98%; Activity [17]: 53%
O=C(/C=C/c1ccc(-c2ccc(O)c(C34CC5CC(CC(C5)C3)C4)c2)c(Cl)c1)NO | – | – | 0 | 6 | 7 | – | 5.20 | < 5.30 | 4 | 5.46 | 0 | 4 | 5.05 | pIC50 [16]: < 5.30; Activity [17]: 7%
CC1=C(/C=C/C(C)=C/C=C/C(C)=C/C(=O)O)C(C)(C)CCC1 [TRETINOIN] | 10 | < 6.30 | – | – | – | – | – | – | – | – | – | – | – | ID50 [18]: 0.19 nmol; pIC50 [20]: 11.00
O=C(O)c1ccc2ccc(-c3ccc(O)c(C45CC6CC(CC(C6)C4)C5)c3)cc2c1 | 15 | < 6.30 | – | – | – | – | – | – | – | – | – | – | – | Activity [23]: inactive
Oc1ccc(-c2ccc(/C=C/c3nnn[nH]3)cc2Cl)cc1C12CC3CC(CC(C3)C1)C2 | – | – | 0 | 3 | 0 | 10 | 4.68 | 4.89 | 0 | 4.85 | 31 | 12 | 4.80 | –
